Measurements as given in ChEMBL document CHEMBL1142973, “Enzymatically activated cycloSal-d4T-monophosphates: The third generation of cycloSal-pronucleotides” (J Med Chem, 2007).

Experiments:
[1] = Chemical stability in phosphate buffer at pH 7.3; type: physicochemical
Summary of the method: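 Triesters incubated in aqueous 25 mM phosphate buffer, pH 7.3; hydrolysis products (d4TMP, salicyl alcohol) followed by HPLC to give half-lives.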

[2] = test system: Human immunodeficiency virus 1; experiment: Antiviral activity against HIV1 in CEM/0 cells; type: functional, organism-based; settings: Human immunodeficiency virus 1, CCRF-CEM
Summary of the method: (§1)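 CEM/0 cells at 4 × 10^5 cells/mL infected with HIV (HIV-1, or HIV-2 strain ROD) at ~100 CCID50 per mL; virus stocks from infected MT-4 cell supernatants. Mixed 1:1 with compound dilutions, 4-5 days; giant cell formation scored microscopically. EC50, means of two to three independent experiments.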

[3] = test system: Human immunodeficiency virus 2; experiment: Antiviral activity against HIV2 ROD in CEM/0 cells; type: functional, organism-based; settings: Human immunodeficiency virus 2, ROD, CCRF-CEM; summary of the method: as §1
[4] = test system: Human immunodeficiency virus 2; experiment: Antiviral activity against HIV2 ROD in CEM/TK- cells; type: functional, organism-based; settings: Human immunodeficiency virus 2, ROD
Summary of the method: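 Thymidine kinase-deficient CEM/TK- cells at 4 × 10^5 cells/mL infected with HIV-2 (ROD, MT-4-grown stock) at ~100 CCID50/mL; mixed 1:1 with compound dilutions; giant cell formation scored microscopically after 4-5 days. EC50 as means of two to three independent experiments.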

[5] = Hydrolysis half life in human serum at pH 6.8; type: ADME, cell-free
Summary of the method: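 Incubation in human serum pooled from hospital blood samples, pH 6.8, without acetic acid stop; products analysed by HPLC; half-life determined.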

[6] = Hydrolysis half life in […]/FCS medium at pH 7.6; type: ADME; settings: cattle, […]/FCS culture medium
Summary of the method: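 Incubated in RPMI-1640 culture medium with 10% heat-inactivated fetal calf serum, pH 7.6; cleavage products followed by HPLC to derive half-lives.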

[7] = Hydrolysis half life in CEM cell extracts at pH 6.9; type: ADME; settings: human, CEM (CCRF-CEM) cell extracts

Row | Structure (SMILES) | half-life [1] | EC50 [2] | EC50 [3] | EC50 [4] | half-life [5] | half-life [6] | half-life [7]
1 | Cc1cn([C@H]2C=C[C@@H](COP3(=O)OCc4cc(Br)ccc4O3)O2)c(=O)[nH]c1=O (stereo partly specified) | 0.88 h | 140 nM | 260 nM | 15000 nM | – | – | –
2 | Cc1cn([C@H]2C=C[C@@H](COP3(=O)OCc4cc([N+](=O)[O-])ccc4O3)O2)c(=O)[nH]c1=O (stereo partly specified) | – | 290 nM | 400 nM | 40000 nM | – | – | –
3 | CC(=O)OC(OC(C)=O)c1cc2c(c(C(C)(C)C)c1)OP(=O)(OC[C@@H]1C=C[C@H](n3cc(C)c(=O)[nH]c3=O)O1)OC2 (stereo partly specified) | 7 h | 320 nM | 750 nM | 3000 nM | 8.7 h | 4.7 h | 0.12 h
4 | Cc1cn([C@H]2C=C[C@@H](COP3(=O)OCc4cccc(C(C)(C)C)c4O3)O2)c(=O)[nH]c1=O (stereo partly specified) | 73 h | 180 nM | 650 nM | 330 nM | – | – | –
5 | Cc1cn([C@H]2C=C[C@@H](COP3(=O)OCc4cc(CCC(=O)OCOC(=O)C(C)C)ccc4O3)O2)c(=O)[nH]c1=O (stereo partly specified) | 3.9 h | 260 nM | 600 nM | 1730 nM | – | – | 0.9 h
6 | CC(=O)OC(OC(C)=O)c1ccc2c(c1)COP(=O)(OC[C@@H]1C=C[C@H](n3cc(C)c(=O)[nH]c3=O)O1)O2 (stereo partly specified) | 1.2 h | 420 nM | 400 nM | 10500 nM | 1.5 h | 0.9 h | 0.08 h
7 | Cc1cn([C@H]2C=C[C@@H](COP3(=O)OCc4cc(C=O)cc(C(C)(C)C)c4O3)O2)c(=O)[nH]c1=O (stereo partly specified) | 0.95 h | 450 nM | 600 nM | 17500 nM | – | – | –
8 | Cc1cn([C@H]2C=C[C@@H](COP3(=O)OCc4cc(C=O)ccc4O3)O2)c(=O)[nH]c1=O (stereo partly specified) | 0.18 h | 410 nM | 150 nM | 5000 nM | – | – | –
9 | Cc1cn([C@H]2C=C[C@@H](COP3(=O)OCc4cc(CCC(=O)OCOC(=O)C(C)(C)C)ccc4O3)O2)c(=O)[nH]c1=O (stereo partly specified) | 5.6 h | 230 nM | 330 nM | 700 nM | – | – | 0.38 h
10 | Cc1cccc2c1OP(=O)(OC[C@@H]1C=C[C@H](n3cc(C)c(=O)[nH]c3=O)O1)OC2 (stereo partly specified) | 17.5 h | 60 nM | 70 nM | 50 nM | – | – | 14.5 h
11 | Cc1cn([C@H]2C=C[C@@H](CO)O2)c(=O)[nH]c1=O [STAVUDINE] | – | 480 nM | 630 nM | 47500 nM | – | – | –
12 | CC(=O)OC(OC(C)=O)c1cc(C)c2c(c1)COP(=O)(OC[C@@H]1C=C[C@H](n3cc(C)c(=O)[nH]c3=O)O1)O2 (stereo partly specified) | 2.3 h | – | – | – | 3.6 h | 1.5 h | 0.08 h
13 | Cc1cc(C=O)cc2c1OP(=O)(OC[C@@H]1C=C[C@H](n3cc(C)c(=O)[nH]c3=O)O1)OC2 (stereo partly specified) | 0.35 h | – | – | – | – | – | –
